Experimental data published in ChEMBL document CHEMBL1126198, “A new class of high affinity ligands for the neurokinin A NK2 receptor: psi (CH2NR) reduced peptide bond analogues of neurokinin A4-10” (J Med Chem, 1992).
Starred links: 1 amine or outer side, 2 acyl side, 3 side chain; linkers in the order of their positions; H or OH if unused. Non-standard residues stand in square brackets, D forms with d. Residues, ends and D or L forms follow the SMILES beside them. *: point of attachment. X3 = N[C@@H](CC(=O)O)C(=O)N[C@@H](CO)CN([C@@H](Cc1ccccc1)C(=O)[*:2])[*:1]; Leuψ(CH2NH)PheNH2 = CC(C)C[C@@H](CN[C@@H](Cc1ccccc1)C(N)=O)N*; X9 = CC(C)CC(=O)N(C[C@H](CC(C)C)N*)[C@@H](CC(C)C)C(N)=O; X7 = CCCN(C[C@H](CC(C)C)N*)[C@@H](Cc1ccccc1)C(N)=O; X4 = CC(C)C[C@H](NC(=O)[C@H](CC(C)C)NCCN*)C(N)=O; X2 = CCN(C[C@H](CC(C)C)N*)[C@@H](CC(C)C)C(N)=O; X8 = CC(C)C[C@@H](CN(C)[C@@H](CC(C)C)C(N)=O)N*; X6 = CC(C)C[C@H](NC[C@H](Cc1ccccc1)N*)C(N)=O; X1 = CC(C)C[C@@H](CN[C@@H](CC(C)C)C(N)=O)N*; X5 = O=C(O)CCCN([C@@H](CO)C(=O)[*:2])[*:1]; βAla = NCCC(=O)O

Key:
[1] = molecular target: T1, Substance-K receptor (Mesocricetus auratus, UniProt P51144); experiment: Competitive inhibition of [125I]NKA binding to hamster urinary bladder Tachykinin receptor 2; format: single protein
T1 sequence (P51144 whole entry): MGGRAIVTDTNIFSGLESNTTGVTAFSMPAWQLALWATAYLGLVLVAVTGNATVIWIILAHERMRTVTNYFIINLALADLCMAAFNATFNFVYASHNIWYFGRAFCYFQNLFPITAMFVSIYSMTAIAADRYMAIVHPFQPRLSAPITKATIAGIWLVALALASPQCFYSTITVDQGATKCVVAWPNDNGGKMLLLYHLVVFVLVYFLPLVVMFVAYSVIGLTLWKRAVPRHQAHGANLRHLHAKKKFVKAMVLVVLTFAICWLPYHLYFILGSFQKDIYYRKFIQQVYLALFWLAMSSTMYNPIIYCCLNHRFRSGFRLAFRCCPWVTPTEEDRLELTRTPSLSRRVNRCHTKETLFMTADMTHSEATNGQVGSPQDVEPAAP

[2] = test system: Cricetinae gen. sp.; experiment: Compound was evaluated for the competitive antagonism of NKA-stimulated PI (phosphatidylinositol) turnover in hamster urinary bladder tissue using [3H]inositol as radioligand; format: functional; settings: read-out: pA2 (converted)
In short: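 Chopped hamster bladder labeled 1 h at 37 °C with [3H]myo-inositol. Assay run at room temperature in Krebs-HEPES (20 mM). Total inositol phosphates isolated on ion-exchange columns eluted sequentially, starting with water. PI turnover ratio = inositol phosphates cpm / organic extraction phase cpm. Basal level taken without NKA; maximum stimulation with 1 μM NKA. Mean ± SEM of separate experiments.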

Row | SMILES | IC50 [1] [nM] | Kb [2] [nM]
1 | CC(C)C[C@H](NC(=O)[C@H](CC(C)C)NC(=O)CNC(=O)[C@@H](NC(=O)[C@H](Cc1ccccc1)NC(=O)[C@H](CO)NC(=O)[C@@H](N)CC(=O)O)C(C)C)C(N)=O | 136 | –
2 | CC(C)C[C@H](NC(=O)[C@H](CC(C)C)NCCNC(=O)[C@@H](NC(=O)[C@H](Cc1ccccc1)NC(=O)[C@H](CO)NC(=O)[C@@H](N)CC(=O)O)C(C)C)C(N)=O (H-DSFV-X4) | > 10000 | –
3 | CC(C)C[C@@H](CN[C@@H](Cc1ccccc1)C(N)=O)NC(=O)CCNC(=O)[C@@H](NC(=O)[C@H](Cc1ccccc1)NC(=O)[C@H](CO)NC(=O)[C@@H](N)CC(=O)O)C(C)C (H-DSFV[βAla]-{Leuψ(CH2NH)PheNH2}) | 10 | –
4 | CC(C)C[C@H](NC(=O)[C@H](CC(C)C)NC(=O)CNC[C@@H](NC(=O)[C@H](Cc1ccccc1)NC(=O)[C@H](CO)NC(=O)[C@@H](N)CC(=O)O)C(C)C)C(N)=O | 5660 | –
5 | CC(C)C[C@@H](CN[C@@H](Cc1ccccc1)C(N)=O)NC(=O)CNC(=O)[C@@H](NC(=O)[C@H](Cc1ccccc1)NC(=O)[C@H](CO)NC(=O)[C@@H](N)CC(=O)O)C(C)C (H-DSFVG-{Leuψ(CH2NH)PheNH2}) | 9 | –
6 | CSCC[C@H](NC(=O)[C@H](CC(C)C)NC(=O)CNC(=O)[C@@H](NC(=O)[C@H](Cc1ccccc1)NC(=O)[C@H](CO)NC(=O)[C@@H](N)CC(=O)O)C(C)C)C(N)=O | 6 | –
7 | CC(C)C[C@H](NC(=O)[C@H](CC(C)C)NC(=O)CNC(=O)[C@@H](NC(=O)[C@H](Cc1ccccc1)NC[C@H](CO)NC(=O)[C@@H](N)CC(=O)O)C(C)C)C(N)=O (H-[X3]VGLL-NH2) | > 10000 | –
8 | CC(C)C[C@H](NC(=O)[C@H](CC(C)C)NC(=O)CNC(=O)[C@@H](NC(=O)[C@H](Cc1ccccc1)NC(=O)[C@H](CO)NCCCC(=O)O)C(C)C)C(N)=O (H-[X5]FVGLL-NH2) | 1650 | –
9 | CCN(C[C@H](CC(C)C)NC(=O)CNC(=O)[C@@H](NC(=O)[C@H](Cc1ccccc1)NC(=O)[C@H](CO)NC(=O)[C@@H](N)CC(=O)O)C(C)C)[C@@H](CC(C)C)C(N)=O (H-DSFVG-X2) | 277 | –
10 | CSCC[C@H](NC(=O)[C@H](CC(C)C)NC(=O)CNC(=O)[C@@H](NC(=O)[C@H](Cc1ccccc1)NC(=O)[C@H](CO)NC(=O)[C@H](CC(=O)O)NC(=O)[C@@H](NC(=O)[C@H](CCCCN)NC(=O)[C@@H](N)Cc1cnc[nH]1)[C@@H](C)O)C(C)C)C(N)=O [NEUROKININ A] | 1 | –
11 | CC(C)C[C@@H](CN[C@@H](CC(C)C)C(N)=O)NC(=O)CCNC(=O)[C@@H](NC(=O)[C@H](Cc1ccccc1)NC(=O)[C@H](CO)NC(=O)[C@@H](N)CC(=O)O)C(C)C (H-DSFV[βAla]-X1) | 108 | –

Now from value to molecule, other results behind:

Row | IC50 [1] [nM] | SMILES | Kb [2] [nM]
12 | 1 | CCCN(C[C@H](CC(C)C)NC(=O)CCNC(=O)[C@@H](NC(=O)[C@H](Cc1ccccc1)NC(=O)[C@H](CO)NC(=O)[C@@H](N)CC(=O)O)C(C)C)[C@@H](Cc1ccccc1)C(N)=O (H-DSFV[βAla]-X7) | –
13 | > 10000 | CC(C)C[C@H](NC[C@H](Cc1ccccc1)NC(=O)CNC(=O)[C@@H](NC(=O)[C@H](Cc1ccccc1)NC(=O)[C@H](CO)NC(=O)[C@@H](N)CC(=O)O)C(C)C)C(N)=O (H-DSFVG-X6) | –
14 | > 10000 | CC(C)C[C@H](NC(=O)[C@H](CC(C)C)NC(=O)CNC(=O)[C@@H](NC[C@H](Cc1ccccc1)NC(=O)[C@H](CO)NC(=O)[C@@H](N)CC(=O)O)C(C)C)C(N)=O | –
15 | 148 | CSCC[C@H](NC(=O)[C@H](CC(C)C)NC(=O)CNC(=O)[C@H](Cc1ccccc1)NC(=O)[C@H](Cc1ccccc1)NC(=O)[C@H](CCC(N)=O)NC(=O)[C@H](CCC(N)=O)NC(=O)[C@@H]1CCCN1C(=O)[C@H](CCCCN)NC(=O)[C@@H]1CCCN1C(=O)[C@@H](N)CCCN=C(N)N)C(N)=O [SUBSTANCE P] | –
16 | 193 | CC(C)C[C@@H](CN(C)[C@@H](CC(C)C)C(N)=O)NC(=O)CNC(=O)[C@@H](NC(=O)[C@H](Cc1ccccc1)NC(=O)[C@H](CO)NC(=O)[C@@H](N)CC(=O)O)C(C)C (H-DSFVG-X8) | –
17 | 162 | CC(C)CC(=O)N(C[C@H](CC(C)C)NC(=O)CNC(=O)[C@@H](NC(=O)[C@H](Cc1ccccc1)NC(=O)[C@H](CO)NC(=O)[C@@H](N)CC(=O)O)C(C)C)[C@@H](CC(C)C)C(N)=O (H-DSFVG-X9) | –
18 | 115 | CC(C)C[C@@H](CN[C@@H](CC(C)C)C(N)=O)NC(=O)CNC(=O)[C@@H](NC(=O)[C@H](Cc1ccccc1)NC(=O)[C@H](CO)NC(=O)[C@@H](N)CC(=O)O)C(C)C (H-DSFVG-X1) | 200
